# Active and inactive are the calls of the source. The calls are words filed in the database; no cut-off is given here.
# What was measured:
# MM1.S [1] = experiment: Induction of apoptosis in human MM1.S cells assessed as late apoptotic cells preincubated in presence of 5 micromol/L UNC1999 for 48 hrs followed by compound addition at 2 micromol/L incubated for 12 hrs by annexin V/PI staining based flow cytometry (reference value: 3.6%); type: functional; conditions: dose 2 µmol/L, at 2 µM
# NCI-H929 [2] = experiment: Downregulation of EZH2 protein expression in human NCI-H929 cells at 0.3 to 5 micromol/L for 6 to 48 hrs by Western blot analysis; type: functional, cell-based; conditions: dose 0.3-5 µmol/L, time 6-48 hrs
# How it was run: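 MM.1S and H929 cells exposed to TAS-117 at the indicated doses for 48 h, or to 5 μmol/L for the indicated times. Immunoblot with GAPDH, Akt and H3 as loading controls; EZH2 quantified relative to GAPDH.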
# MM1.S [3] = experiment: Synergistic activity against human MM.1S cells assessed as combination index […] in presence of 5 uM UNC1999 for 72 hrs […] at 0.25 uM incubated for 48 hrs by MTT assay; type: functional
# How it was run: (§1)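 Cells were exposed to the EZH2/EZH1 inhibitor (UNC1999 or GSK126) for 72 h in total, with the Akt inhibitor added for the last 48 h. Viability was read by MTS assay relative to untreated control cells, in triplicate. The combination index for each dose pair came from isobologram analysis.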
# OPM-2/BTZ [4] = experiment: Upregulation of p27 protein expression in human OPM-2/BTZ cells incubated at 0.3 to 3 micromol/L for 48 hrs by Western blot analysis; type: functional, cell-based; conditions: dose 0.3-3 µmol/L
# MM1.S [5] = experiment: Synergistic activity against human MM.1S cells assessed as combination index […] at 0.5 uM incubated for 48 hrs by […]; type: functional; how it was run: as §1
# OPM-2 [6] = experiment: Synergistic activity against human OPM-2 cells assessed as combination index preincubated in presence of 2.5 uM UNC1999 for 72 hrs followed by compound addition at 1.25 uM incubated for 48 hrs by MTT assay; type: functional
# OPM-2/BTZ [7] = experiment: Downregulation of CDK2 protein expression in human OPM-2/BTZ cells incubated at 0.3 to 3 micromol/L for 48 hrs by Western blot analysis; type: functional, cell-based; conditions: dose 0.3-3 µmol/L
# OPM-2/BTZ [8] = experiment: Synergistic activity against human OPM-2/BTZ cells assessed as combination index preincubated in presence of 5 uM GSK126 for 72 hrs followed by compound addition at 2 uM incubated for 48 hrs by MTT assay; type: functional
# OPM-2 [9] = experiment: Synergistic activity against human OPM-2 cells assessed as combination index preincubated in presence of 5 uM UNC1999 for 72 hrs followed by compound addition at 1.25 uM incubated for 48 hrs by MTT assay; type: functional
# NCI-H929 [10] = experiment: Synergistic activity against human NCI-H929 cells assessed as combination index […] at 0.5 uM incubated for 48 hrs by […]; type: functional; how it was run: as §1
# [11] = biological target: Serine/threonine-protein kinase AKT (Homo sapiens) (UniProt P31751+Q9Y243+P31749); experiment: Inhibition of Akt phosphorylation in human OPM-2/BTZ cells after 48 hrs at 0.3 to 2 micromol/L for 48 hrs by Western blot analysis; type: cell-based; conditions: dose 0.3-2 µmol/L
# OPM-2 [12] = experiment: Synergistic activity against human OPM-2 cells assessed as combination index preincubated in presence of 1.25 uM UNC1999 for 72 hrs followed by compound addition at 1.25 uM incubated for 48 hrs by MTT assay; type: functional
# NCI-H929 [13] = experiment: Upregulation of EZH1 mRNA expression in human NCI-H929 cells at 0.03 to 3 micromo/L at 6 to 48 hrs by qRT-PCR analysis; type: functional, cell-based; conditions: dose 0.03-3 µmol/L, time 6-48 hrs
# How it was run: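 EZH1 mRNA was measured by qRT-PCR in MM.1S and H929 cells. Dose series: cells were treated with graded TAS-117 for 24 h. Time course: cells were treated with 3 μmol/L for the indicated times. Fold change is after GAPDH normalization, relative to the untreated control. Data are SD of triplicates.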
# OPM-2/BTZ [14] = experiment: Synergistic activity against human OPM-2/BTZ cells assessed as combination index preincubated in presence of 2.5 uM GSK126 for 72 hrs followed by compound addition at 2 uM incubated for 48 hrs by MTT assay; type: functional
# NCI-H929 [15] = experiment: Synergistic activity against human NCI-H929 cells assessed as combination index […] compound addition at 0.25 uM incubated for 48 hrs by […]; type: functional; how it was run: as §1
# NCI-H929 [16] = experiment: Induction of apoptosis in human NCI-H929 cells assessed as viable cells preincubated in presence of 5 micromol/L UNC1999 for 48 hrs followed by compound addition at 2 micromol/L incubated for 12 hrs by annexin V/PI staining based flow cytometry (reference value: 95.6%); type: functional; conditions: dose 2 µmol/L, at 2 µM
# NCI-H929 [17] = experiment: Upregulation of p27 protein expression in human NCI-H929 cells incubated at 0.3 to 3 micromol/L for 48 hrs by Western blot analysis; type: functional, cell-based; conditions: dose 0.3-3 µmol/L
# NCI-H929 [18] = experiment: Induction of apoptosis in human NCI-H929 cells assessed as necrotic cells preincubated in presence of 5 micromol/L UNC1999 for 48 hrs followed by compound addition at 2 micromol/L incubated for 12 hrs by annexin V/PI staining based flow cytometry (reference value: 2.61%); type: functional; conditions: dose 2 µmol/L, at 2 µM
# MM1.S [19] = experiment: Upregulation of EZH1 protein expression in human MM1.S cells at 0.03 to 3 micromol/L after 48 hrs by Western blot analysis; type: functional, cell-based; conditions: dose 0.03-3 µmol/L
# How it was run: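 MM.1S and H929 cells were treated with graded TAS-117 for 48 h. EZH1 was detected by immunoblot and quantified relative to the GAPDH loading control.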
# NCI-H929 [20] = experiment: Downregulation of CDK2 protein expression in human NCI-H929 cells incubated at 0.3 to 3 micromol/L for 48 hrs by Western blot analysis; type: functional, cell-based; conditions: dose 0.3-3 µmol/L
# How it was run: (§2)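 MM.1S and H929 cells given TAS-117 at the indicated doses for 48 h. Protein levels assessed by immunoblot.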
# NCI-H929 [21] = experiment: Upregulation of FOXO3 […] expression in human NCI-H929 cells assessed as enhanced nuclear accumulation at 1 micromol/L after 24 hrs by immunofluorescence staining; type: functional, cell-based; conditions: dose 1.0 µmol/L
# OPM-2/BTZ [22] = experiment: Synergistic activity against human OPM-2/BTZ cells assessed as combination index preincubated in presence of 1.25 uM UNC1999 for 72 hrs followed by compound addition at 2 uM incubated for 48 hrs by MTT assay; type: functional
# NCI-H929 [23] = experiment: Cytotoxicity against human NCI-H929 cells transduced with EZH1 assessed as enhanced sensitivity at 0.156 to 2.5 micromol/L 48 hrs by MTS assay; type: functional, cell-based; conditions: dose 0.156-2.5 µmol/L
# How it was run: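 MM.1S or H929 cells transduced with lentiviral shRNA against EZH1 or against luciferase (shLuc control), then given TAS-117 at the indicated doses for 48 h. Viability by MTS relative to untreated control; mean ± SD of triplicates; compared with shLuc.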
# NCI-H929 [24] = experiment: Induction of apoptosis in human NCI-H929 cells assessed as necrotic cells at 5 micromol/L incubated for 48 hrs by annexin V/PI staining based flow cytometry (reference value: 2.61%); type: functional; conditions: dose 5 µmol/L, at 5 µM
# MM1.S [25] = experiment: Induction of apoptosis in human MM1.S cells assessed as necrotic cells preincubated in presence of 5 micromol/L UNC1999 for 48 hrs followed by compound addition at 2 micromol/L incubated for 12 hrs by annexin V/PI staining based flow cytometry (reference value: 0.17%); type: functional; conditions: dose 2 µmol/L, at 2 µM
# NCI-H929 [26] = experiment: Downregulation of CDK1 protein expression in human NCI-H929 cells incubated at 0.3 to 3 micromol/L for 48 hrs by Western blot analysis; type: functional, cell-based; conditions: dose 0.3-3 µmol/L; how it was run: as §2
# Sequence of Serine/threonine-protein kinase AKT (Homo sapiens) (P31749 whole entry, looked up): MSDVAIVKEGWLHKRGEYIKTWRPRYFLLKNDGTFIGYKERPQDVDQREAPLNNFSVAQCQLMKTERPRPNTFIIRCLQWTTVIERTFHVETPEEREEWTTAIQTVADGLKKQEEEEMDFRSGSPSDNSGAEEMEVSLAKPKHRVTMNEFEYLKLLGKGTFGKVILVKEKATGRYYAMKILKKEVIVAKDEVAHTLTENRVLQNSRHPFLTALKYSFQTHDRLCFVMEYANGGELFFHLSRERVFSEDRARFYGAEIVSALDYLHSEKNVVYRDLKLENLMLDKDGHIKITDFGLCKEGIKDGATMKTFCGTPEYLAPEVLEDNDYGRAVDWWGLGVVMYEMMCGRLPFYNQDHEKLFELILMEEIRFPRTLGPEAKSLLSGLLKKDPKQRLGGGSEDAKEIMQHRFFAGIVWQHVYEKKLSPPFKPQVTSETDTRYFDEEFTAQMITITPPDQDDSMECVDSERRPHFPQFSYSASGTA
# Sequence of Serine/threonine-protein kinase AKT (Homo sapiens) (P31751 whole entry, looked up): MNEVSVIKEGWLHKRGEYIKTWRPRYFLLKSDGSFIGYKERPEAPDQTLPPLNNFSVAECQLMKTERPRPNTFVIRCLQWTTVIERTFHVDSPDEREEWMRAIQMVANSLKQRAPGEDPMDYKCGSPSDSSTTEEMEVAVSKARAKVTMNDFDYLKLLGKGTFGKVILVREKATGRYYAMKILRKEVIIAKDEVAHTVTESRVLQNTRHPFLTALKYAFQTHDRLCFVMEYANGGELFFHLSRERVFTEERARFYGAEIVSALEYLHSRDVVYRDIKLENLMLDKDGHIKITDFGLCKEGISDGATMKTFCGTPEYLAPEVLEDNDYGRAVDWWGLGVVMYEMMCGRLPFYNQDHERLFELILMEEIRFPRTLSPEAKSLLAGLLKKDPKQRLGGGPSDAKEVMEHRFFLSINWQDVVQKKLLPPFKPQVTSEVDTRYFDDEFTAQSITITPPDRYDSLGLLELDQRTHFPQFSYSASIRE
# Sequence of Serine/threonine-protein kinase AKT (Homo sapiens) (Q9Y243 whole entry, looked up): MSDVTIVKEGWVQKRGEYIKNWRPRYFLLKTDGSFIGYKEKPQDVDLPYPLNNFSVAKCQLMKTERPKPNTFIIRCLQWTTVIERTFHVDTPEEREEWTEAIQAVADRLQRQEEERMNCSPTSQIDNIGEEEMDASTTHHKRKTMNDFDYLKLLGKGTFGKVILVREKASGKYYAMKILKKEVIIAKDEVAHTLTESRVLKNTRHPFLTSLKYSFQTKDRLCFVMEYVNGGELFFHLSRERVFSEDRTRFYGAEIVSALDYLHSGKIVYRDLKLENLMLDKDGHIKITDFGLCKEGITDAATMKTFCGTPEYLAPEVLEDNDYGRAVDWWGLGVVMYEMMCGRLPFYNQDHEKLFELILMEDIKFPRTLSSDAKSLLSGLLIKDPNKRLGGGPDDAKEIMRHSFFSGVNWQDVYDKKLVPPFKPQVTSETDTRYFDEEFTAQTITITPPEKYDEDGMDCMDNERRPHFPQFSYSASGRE
smiles,measurement,setting,value
C[C@]1(O)C[C@@](N)(c2ccc(-c3nc4n(c3-c3ccccc3)COc3ccncc3-4)cc2)C1 [PIFUSERTIB],Activity,MM1.S [1],25.3%
same,Activity,NCI-H929 [2],Active
same,CI,MM1.S [3],0.237
same,Activity,OPM-2/BTZ [4],Active
same,CI,MM1.S [5],0.889
same,CI,OPM-2 [6],2.53
same,Activity,OPM-2/BTZ [7],Active
same,CI,OPM-2/BTZ [8],0.967
same,CI,OPM-2 [9],5.25
same,CI,NCI-H929 [10],1.046
same,inhibition,[11],Active
same,CI,OPM-2 [12],1.33
same,Activity,NCI-H929 [13],Dose-Dependent Effect
same,CI,OPM-2/BTZ [14],0.205
same,CI,NCI-H929 [15],7.428
same,Activity,NCI-H929 [16],70.4%
same,Activity,NCI-H929 [17],Active
same,Activity,NCI-H929 [18],2.15%
same,Activity,MM1.S [19],Active
same,Activity,NCI-H929 [20],Active
same,Activity,NCI-H929 [21],Active
same,CI,OPM-2/BTZ [22],0.395
same,Activity,NCI-H929 [23],Active
same,Activity,NCI-H929 [24],0.84%
same,Activity,MM1.S [25],1.04%
same,Activity,NCI-H929 [26],Active

# From ChEMBL document CHEMBL5647697, “Akt inhibition synergizes with polycomb repressive complex 2 inhibition in the treatment of multiple myeloma” (2019)
